Data from ChEMBL document CHEMBL4020721 (Eur J Med Chem, 2017).

What was measured:
[1] = Intrinsic clearance in human liver microsomes assessed per mg protein at 1 uM preincubated for 5 mins followed by NADPH addition measured after 5 to 30 mins by LC-MS/MS analysis; type: ADME, microsome; details: read-out: CLH
How it was run: (§1)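 Microsomes (0.5 mg/ml) with 1 µM compound were preincubated 5 min at 37°C in 100 mM phosphate buffer pH 7.4, then started with 1 mM NADPH. Samples were taken at 0, 5, 10 and 30 min, quenched with acetonitrile/tinidazole and run by LC-MS/MS. CLint = k / microsomal protein concentration. Midazolam was the positive control.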

SNU-5 = experiment: Growth inhibition of human SNU5 cells after 72 hrs by CCK-8 assay; type: functional, cell-based
CYP1A2 [2] = target: T1, CYP1A2 (Homo sapiens, UniProt P05177); experiment: Reversible inhibition of CYP1A2 in human liver microsomes at 10 uM after 20 mins in presence of NADPH by LC-MS/MS analysis; type: ADME
T1 sequence (P05177 whole entry): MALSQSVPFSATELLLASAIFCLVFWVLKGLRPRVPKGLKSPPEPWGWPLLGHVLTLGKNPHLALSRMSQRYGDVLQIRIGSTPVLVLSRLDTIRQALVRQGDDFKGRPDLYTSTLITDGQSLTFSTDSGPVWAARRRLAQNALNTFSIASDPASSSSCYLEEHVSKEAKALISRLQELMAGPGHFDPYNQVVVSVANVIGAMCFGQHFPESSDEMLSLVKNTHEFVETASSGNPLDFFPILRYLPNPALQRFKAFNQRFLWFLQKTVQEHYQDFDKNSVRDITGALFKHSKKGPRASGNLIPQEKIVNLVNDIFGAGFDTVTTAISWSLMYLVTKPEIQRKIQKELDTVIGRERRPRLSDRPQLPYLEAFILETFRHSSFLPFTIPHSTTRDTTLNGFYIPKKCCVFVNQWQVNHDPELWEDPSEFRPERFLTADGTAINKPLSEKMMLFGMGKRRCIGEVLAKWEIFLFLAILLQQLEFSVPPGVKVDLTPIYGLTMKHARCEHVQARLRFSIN

CYP2D6 [3] = target: T2, CYP2D6 (Homo sapiens, UniProt P10635); experiment: Reversible inhibition of CYP2D6 in human liver microsomes at 10 uM after 20 mins in presence of NADPH by LC-MS/MS analysis; type: ADME; details: liver microsomes
NCI-H1993 = experiment: Growth inhibition of human NCI-H1993 cells after 72 hrs by CCK-8 assay; type: functional, cell-based
CYP2C9 [4] = target: T3, CYP2C9 (Homo sapiens, UniProt P11712); experiment: Reversible inhibition of CYP2C9 in human liver microsomes at 10 uM after 20 mins by in presence of NADPH LC-MS/MS analysis; type: ADME; details: liver microsomes
CYP2C19 [5] = target: T4, CYP2C19 (Homo sapiens, UniProt P33261); experiment: Reversible inhibition of CYP2C19 in human liver microsomes at 10 uM after 20 mins in presence of NADPH by LC-MS/MS analysis; type: ADME; details: liver microsomes
[6] = Drug recovery in rat liver microsomes at 1 uM measured after 30 mins by LC-MS/MS analysis; type: ADME, microsome; details: liver microsomes, read-out: Drug recovery
[7] = Intrinsic clearance in rat liver microsomes assessed per mg protein at 1 uM preincubated for 5 mins followed by NADPH addition measured after 5 to 30 mins by LC-MS/MS analysis; type: ADME, microsome; details: read-out: CLH; how it was run: as §1
CYP3A4 [8] = target: T5, CYP3A4 (Homo sapiens, UniProt P08684); experiment: Reversible inhibition of CYP3A4 in human liver microsomes at 10 uM after 20 mins in presence of NADPH by LC-MS/MS analysis; type: ADME; details: liver microsomes
[9] = Intrinsic clearance in monkey liver microsomes assessed per mg protein at 1 uM preincubated for 5 mins followed by NADPH addition measured after 5 to 30 mins by LC-MS/MS analysis; details: liver microsomes; read-out: CLH
[10] = Drug recovery in human liver microsomes at 1 uM measured after 30 mins by LC-MS/MS analysis; type: ADME, microsome; details: liver microsomes, read-out: Drug recovery
How it was run: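 Liver microsomes (0.5 mg/ml) were incubated with 1 µM compound at 37°C in 100 mM phosphate buffer pH 7.4 without NADPH for 30 min. Reactions were quenched with acetonitrile/tinidazole internal standard and analysed by LC-MS/MS. Recovery (%) was taken from the compound/internal standard peak area ratio.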

[11] = Drug recovery in monkey liver microsomes at 1 uM measured after 30 mins by LC-MS/MS analysis
Cytochrome P450 3A4 = Cytochrome P450 3A4 (Homo sapiens, UniProt P08684); experiment: (§2) Time dependent irreversible inhibition of CYP3A4 in human liver microsomes at 10 uM preincubated with compound followed by NADPH addition by LC-MS/MS analysis; type: ADME; details: microsomes, 10 µM
How it was run: (§3)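 HLM (0.2 mg/ml) with 10 µM compound were preincubated 0, 5, 10 or 20 min at 37°C with 1 mM NADPH or PBS. Substrate cocktail (halved concentrations) plus NADPH was then added for 10 min. Metabolites were measured by LC-MS/MS. Kobs is the slope of relative activity versus preincubation time.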

[12] = (§4) Oral bioavailability in Sprague-Dawley rat plasma at 6 mg/kg by UPLC-MS/MS analysis; type: ADME, organism-based; details: Sprague-Dawley, plasma
How it was run: (§5)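 Male Sprague-Dawley rats (180-220 g) were fasted overnight with free access to water. Dosing was intravenous (n=2) or oral at 6 mg/kg (n=3). Heparinized blood was drawn from 0 to 1440 min. Plasma was frozen at -20°C, then precipitated with acetonitrile containing internal standard, centrifuged and analysed by UPLC-MS/MS.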

[13] = Cmax in Sprague-Dawley rat plasma at 6 mg/kg, po by UPLC-MS/MS analysis; type: ADME, organism-based; design: dose 6 mg/kg, route oral; how it was run: as §5
[14] = Half life in Sprague-Dawley rat plasma at 1 mg/kg, iv by UPLC-MS/MS analysis; type: ADME, organism-based; how it was run: as §5
[15] = Volume of distribution at steady state in Sprague-Dawley rat plasma at 1 mg/kg, iv by UPLC-MS/MS analysis; type: ADME, organism-based; details: read-out: Vdss
How it was run: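 Male Sprague-Dawley rats (180-220 g), fasted overnight with water available, dosed iv (n=2). Blood on heparin collected from 0 to 1440 min. Plasma obtained by centrifugation and stored at -20°C. Proteins precipitated with acetonitrile containing internal standard, then UPLC-MS/MS. Vss taken from the iv data.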

[16] = Clearance in Sprague-Dawley rat plasma at 1 mg/kg, iv by UPLC-MS/MS analysis; type: ADME, organism-based; how it was run: as §5
CYP2D6 [17] = target: T2, CYP2D6; experiment: Time dependent irreversible inhibition of CYP2D6 in human liver microsomes at 10 uM preincubated with compound followed by NADPH addition by LC-MS/MS analysis; type: ADME; details: liver microsomes; how it was run: as §3
CYP1A2 [18] = target: T1, CYP1A2; experiment: Time dependent irreversible inhibition of CYP1A2 in human liver microsomes at 10 uM preincubated with compound followed by NADPH addition by LC-MS/MS analysis; type: ADME; details: liver microsomes; how it was run: as §3
CYP2C19 [19] = target: T4, CYP2C19; experiment: Time dependent irreversible inhibition of CYP2C19 in human liver microsomes at 10 uM preincubated with compound followed by NADPH addition by LC-MS/MS analysis; type: ADME; how it was run: as §3
[20] = AUC (0 to 24 hrs) in Sprague-Dawley rat plasma at 6 mg/kg, po by UPLC-MS/MS analysis; type: ADME, organism-based; design: dose 6 mg/kg, time < 24 hr, route oral; how it was run: as §5
CYP2C9 [21] = target: T3, CYP2C9; experiment: Time dependent irreversible inhibition of CYP2C9 in human liver microsomes at 10 uM preincubated with compound followed by NADPH addition by LC-MS/MS analysis; type: ADME; details: liver microsomes; how it was run: as §3
CYP3A4 [22] = target: T5, CYP3A4; experiment: as §2; type: ADME; details: liver microsomes; how it was run: as §3
[23] = target: Hepatocyte growth factor receptor (Homo sapiens, UniProt P08581); experiment: Inhibition of c-MET (unknown origin) using TK substrate-biotin peptide as substrate preincubated for 5 to 10 mins followed by ATP addition measured after 30 mins by HTRF assay
Rattus norvegicus = experiment: as §4; type: ADME, organism-based; details: in vivo; how it was run: as §5

T3 sequence (P11712 whole entry): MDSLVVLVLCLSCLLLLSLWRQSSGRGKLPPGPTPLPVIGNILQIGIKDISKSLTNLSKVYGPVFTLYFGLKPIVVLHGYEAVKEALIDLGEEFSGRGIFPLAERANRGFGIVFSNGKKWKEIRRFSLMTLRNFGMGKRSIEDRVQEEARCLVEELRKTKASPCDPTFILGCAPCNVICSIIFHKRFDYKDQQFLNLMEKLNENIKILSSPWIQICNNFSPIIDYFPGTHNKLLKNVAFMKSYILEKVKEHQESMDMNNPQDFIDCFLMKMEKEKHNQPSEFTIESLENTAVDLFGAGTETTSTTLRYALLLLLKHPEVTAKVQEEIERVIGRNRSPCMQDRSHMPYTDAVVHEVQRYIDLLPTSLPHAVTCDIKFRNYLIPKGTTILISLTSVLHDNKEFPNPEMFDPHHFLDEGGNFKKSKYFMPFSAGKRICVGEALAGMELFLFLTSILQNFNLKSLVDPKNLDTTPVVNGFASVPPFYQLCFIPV
T4 sequence (P33261 whole entry): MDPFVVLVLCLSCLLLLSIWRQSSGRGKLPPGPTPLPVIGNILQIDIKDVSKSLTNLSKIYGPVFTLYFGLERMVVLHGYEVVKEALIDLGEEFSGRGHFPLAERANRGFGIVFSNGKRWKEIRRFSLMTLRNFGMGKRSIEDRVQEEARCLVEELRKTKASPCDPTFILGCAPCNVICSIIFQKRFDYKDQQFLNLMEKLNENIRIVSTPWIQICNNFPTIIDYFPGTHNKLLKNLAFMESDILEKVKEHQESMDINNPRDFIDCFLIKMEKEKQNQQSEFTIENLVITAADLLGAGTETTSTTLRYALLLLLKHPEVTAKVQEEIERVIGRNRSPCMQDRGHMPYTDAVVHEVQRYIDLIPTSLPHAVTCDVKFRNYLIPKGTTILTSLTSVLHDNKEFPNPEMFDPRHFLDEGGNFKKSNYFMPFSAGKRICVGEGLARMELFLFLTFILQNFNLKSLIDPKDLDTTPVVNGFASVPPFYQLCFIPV
T2 sequence (P10635 whole entry): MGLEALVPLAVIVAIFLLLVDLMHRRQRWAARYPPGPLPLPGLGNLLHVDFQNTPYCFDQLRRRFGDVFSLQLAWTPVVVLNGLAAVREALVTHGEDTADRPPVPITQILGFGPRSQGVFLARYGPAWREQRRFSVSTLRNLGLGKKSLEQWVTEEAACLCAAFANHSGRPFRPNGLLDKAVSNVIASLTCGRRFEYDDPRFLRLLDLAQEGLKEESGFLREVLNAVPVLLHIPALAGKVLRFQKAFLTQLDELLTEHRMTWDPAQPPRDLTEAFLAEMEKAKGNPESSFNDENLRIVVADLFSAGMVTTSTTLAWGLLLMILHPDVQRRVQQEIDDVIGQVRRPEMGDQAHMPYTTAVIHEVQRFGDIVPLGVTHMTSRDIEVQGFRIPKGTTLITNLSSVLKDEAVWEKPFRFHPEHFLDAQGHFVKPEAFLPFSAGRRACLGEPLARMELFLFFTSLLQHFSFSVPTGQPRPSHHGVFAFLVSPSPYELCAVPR
T5 sequence (P08684 whole entry): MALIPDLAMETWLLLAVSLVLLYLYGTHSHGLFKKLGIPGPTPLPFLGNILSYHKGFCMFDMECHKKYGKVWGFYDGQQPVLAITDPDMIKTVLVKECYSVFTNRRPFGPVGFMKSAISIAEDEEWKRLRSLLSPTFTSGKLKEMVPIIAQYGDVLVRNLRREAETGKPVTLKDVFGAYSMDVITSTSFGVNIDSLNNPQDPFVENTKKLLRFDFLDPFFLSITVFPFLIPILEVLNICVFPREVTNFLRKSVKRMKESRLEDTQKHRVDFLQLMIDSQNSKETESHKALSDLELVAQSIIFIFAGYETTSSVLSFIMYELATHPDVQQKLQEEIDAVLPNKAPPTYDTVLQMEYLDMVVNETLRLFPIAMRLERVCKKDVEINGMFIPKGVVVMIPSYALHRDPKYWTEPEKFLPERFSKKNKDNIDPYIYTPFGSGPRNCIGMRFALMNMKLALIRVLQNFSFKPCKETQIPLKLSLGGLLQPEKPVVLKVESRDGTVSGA
Cytochrome P450 3A4, sequence (P08684 whole entry): as above
Hepatocyte growth factor receptor, sequence (P08581 whole entry): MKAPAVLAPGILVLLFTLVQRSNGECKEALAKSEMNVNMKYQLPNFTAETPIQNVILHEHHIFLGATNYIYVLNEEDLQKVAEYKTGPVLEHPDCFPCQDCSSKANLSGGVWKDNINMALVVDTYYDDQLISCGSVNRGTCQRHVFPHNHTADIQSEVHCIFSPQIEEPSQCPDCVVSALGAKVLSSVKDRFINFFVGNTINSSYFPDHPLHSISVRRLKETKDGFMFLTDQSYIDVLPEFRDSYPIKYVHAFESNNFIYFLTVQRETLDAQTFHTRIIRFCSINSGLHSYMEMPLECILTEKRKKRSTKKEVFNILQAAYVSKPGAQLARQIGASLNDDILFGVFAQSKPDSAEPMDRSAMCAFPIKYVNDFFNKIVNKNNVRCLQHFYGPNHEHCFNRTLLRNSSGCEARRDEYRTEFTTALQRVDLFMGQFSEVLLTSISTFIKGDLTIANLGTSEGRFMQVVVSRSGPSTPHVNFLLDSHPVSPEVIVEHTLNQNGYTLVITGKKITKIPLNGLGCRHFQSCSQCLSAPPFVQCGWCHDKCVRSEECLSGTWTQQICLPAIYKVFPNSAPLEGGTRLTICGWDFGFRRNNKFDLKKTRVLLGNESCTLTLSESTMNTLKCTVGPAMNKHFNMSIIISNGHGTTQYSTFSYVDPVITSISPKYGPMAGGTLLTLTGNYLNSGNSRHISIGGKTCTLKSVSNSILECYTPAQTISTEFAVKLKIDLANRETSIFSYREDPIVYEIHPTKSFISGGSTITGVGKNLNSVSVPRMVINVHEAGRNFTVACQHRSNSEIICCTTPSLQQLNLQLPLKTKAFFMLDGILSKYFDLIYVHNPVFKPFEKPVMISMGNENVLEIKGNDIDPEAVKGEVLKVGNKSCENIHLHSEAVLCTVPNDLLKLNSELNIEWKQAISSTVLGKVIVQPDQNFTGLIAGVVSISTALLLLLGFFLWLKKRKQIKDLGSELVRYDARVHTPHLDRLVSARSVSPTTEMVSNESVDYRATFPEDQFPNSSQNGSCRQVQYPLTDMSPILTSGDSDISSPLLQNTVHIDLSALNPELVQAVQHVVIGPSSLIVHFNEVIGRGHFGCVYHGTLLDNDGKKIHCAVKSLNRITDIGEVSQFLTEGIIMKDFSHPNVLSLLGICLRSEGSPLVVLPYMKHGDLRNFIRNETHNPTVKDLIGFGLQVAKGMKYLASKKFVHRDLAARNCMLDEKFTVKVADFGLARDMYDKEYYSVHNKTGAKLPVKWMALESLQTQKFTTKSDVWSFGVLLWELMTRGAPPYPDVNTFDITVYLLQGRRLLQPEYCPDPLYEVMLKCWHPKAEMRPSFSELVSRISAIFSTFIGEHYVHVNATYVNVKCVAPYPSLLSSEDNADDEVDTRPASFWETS

microsomal CLint at 1 µM [1] | IC50 (SNU-5; Homo sapiens, SNU-5, 72 h) | inhibition at 20 min, 10 µM (CYP1A2 [2]) | inhibition at 20 min, 10 µM (CYP2D6 [3]) | IC50 (NCI-H1993; Homo sapiens, NCI-H1993, 72 h) | inhibition at 20 min, 10 µM (CYP2C9 [4]) | inhibition at 20 min, 10 µM (CYP2C19 [5]) | remaining at 0.5 h, 1 µM [6] | microsomal CLint at 1 µM [7] | inhibition at 20 min, 10 µM (CYP3A4 [8]) | microsomal CLint at 1 µM [9] | remaining at 0.5 h, 1 µM [10] | remaining at 0.5 h, 1 µM [11] | TDI (Cytochrome P450 3A4) | SMILES | other results
5 µL/min/mg | 1.7 nM | < 50% | < 50% | 0.9 nM | < 50% | < 50% | 103% | 34 µL/min/mg | < 50% | 11 µL/min/mg | 101% | 65% | Active | CC(c1cc2cc(-c3cnn(C)c3)cnc2cc1F)n1nnc2ncc(-c3cnn(C)c3)nc21 (stereo unspecified) | –
2 µL/min/mg | 0.6 nM | < 50% | < 50% | 0.9 nM | < 50% | < 50% | 115% | 1 µL/min/mg | < 50% | 6 µL/min/mg | 120% | 103% | – | CC(c1cc2cc(-c3cnn(C)c3)cnc2cc1F)n1nnc2ncc(-c3ccc(C(N)=O)c(F)c3)nc21 (stereo unspecified) | bioavailability [12]: 8.2%; Cmax [13]: 98.9 ng/mL; half-life [14]: 3.2 h; Vd [15]: 2 L/kg; clearance [16]: 9.33 mL/min/kg; inhibition at 10 µM (CYP2D6 [17]): < 50%; inhibition at 10 µM (CYP1A2 [18]): < 50%; inhibition at 10 µM (CYP2C19 [19]): < 50%; AUC(0-t) at 24 h [20]: 879 ng·h/mL; inhibition at 10 µM (CYP2C9 [21]): < 50%; inhibition at 10 µM (CYP3A4 [22]): < 50%
11 µL/min/mg | 0.4 nM | < 50% | < 50% | 0.4 nM | < 50% | < 50% | 94% | 12 µL/min/mg | < 50% | 50 µL/min/mg | 97% | 99% | Active | CC(c1c(F)cc2ncc(-c3cnn(C)c3)cc2c1F)n1nnc2ncc(-c3ccc(C(N)=O)c(F)c3)nc21 (stereo unspecified) | –
– | – | – | – | – | – | – | – | – | – | – | – | – | – | CC(c1cc2cc(-c3cnn(C)c3)cnc2cc1F)n1nnc2ncc(-c3cnn(CCO)c3)nc21 (single isomer, unassigned; enantiomer 1) | IC50 [23]: 0.68 nM; IC50 (SNU-5; snu-5): 0.8 nM; IC50 (NCI-H1993; nci-h1993): 0.7 nM; F (Rattus norvegicus): 8.6%
